Consider one substance from article PMC11966317 (ACS Omega, 2025).

Data set [1] deals with heart, liver, spleen, lungs, and kidneys. The experiment in a line: HE staining of major organs after treatment. The format is in vivo, NOD/SCID mice. The note with it: kidneys after 10 mg/kg every 3 days, five doses.
For a further data set, the system named is CHO-hPD-L1 tumors. The experiment in a line: Tumor volume and body weight during treatment. The format is in vivo, NOD/SCID mice. To be noted: 10 mg/kg every 3 days, five doses, monitored every 3 days. The gist of the method:
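Mice bearing CHO-hPD-L1 tumours were randomised to PBS or the anti-PD-L1 antibody (n = 3 each). Either was given at 10 mg/kg via the tail vein every 3 days, five doses over a 14-day cycle. Tumour volume and body weight were recorded. Endpoint was tumour volume >1500 mm3 or maximum diameter >20 mm.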

With “Atezolizumab: anti-PD-L1 monoclonal antibody”, the “histopathology of major organs (HE staining)” value in data set [1] is “No histopathological abnormalities”. Besides, in the data set with CHO-hPD-L1 tumors, the “body weight versus PBS group” value was “no notable differences in body weight”.
